This note sets out measurements from ChEMBL document CHEMBL1148488, “Design, synthesis, and evaluation of a liposaccharide drug delivery agent: application to the gastrointestinal absorption of gentamicin” (J Med Chem, 2004).

Molecules are shown by their SMILES.

Common to all, as to type: ADME, organism-based
The nature of series [1]: Maximum plasma concentration at a concentration of 60 mg/kg perorally in rats along with control. The arrangement: dose 60 mg/kg, route oral. Conditions: rat, po. The method, boiled down: (§1)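 Cannulated male Sprague–Dawley rats (300–350 g), fasted 15 h, given 60 mg/kg by oral gavage under light O2/CO2 anaesthesia in 1 mL 5% DMSO/water at pH 8. Arterial plasma sampled 0–120 min and assayed by fluorescence polarization immunoassay. Cmax is observed; AUC0–120 is trapezoidal. F = AUCpo·dose_iv/(AUCiv·dose_po)×100, using iv 3 mg/kg. Mean ± SEM, 4–5 rats.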

Series [2] in a line: Maximum plasma concentration at a concentration of 3 mg/kg in rats, intravenously. The arrangement: dose 3 mg/kg, route intravenous. Conditions: rat, iv. Put shortly:
(§2)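 Male Sprague–Dawley rats (300–350 g) with femoral artery cannula, dosed next day at 3 mg/kg in 0.3 mL heparinized saline via lateral tail vein. Arterial blood drawn at 0, 5, 10, 15, 30, 60, 90, 120 min, and plasma frozen at –70 °C. Gentamicin measured by fluorescence polarization immunoassay (LOD 0.30 μg/mL). Cmax is the observed value; AUC0–120 by linear trapezoidal rule. Mean ± SEM, 4–5 rats.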

Series [3] can be described thus: Area under the curve at a concentration of 3 mg/kg in rats, intravenously. Conditions: rat, in vivo, iv, read-out: AUC 120 (converted). The arrangement: dose 3 mg/kg, route intravenous. Put shortly:
as §2

The nature of series [4]: Oral bioavailability in rat (dose 60 mg/kg p.o.). Conditions: in vivo. The method, boiled down:
as §1

Series [5] in a line: Area under the curve at a concentration of 60 mg/kg perorally in rats along with control. More on the design: dose 60 mg/kg, route oral. Conditions: rat, in vivo, po, read-out: AUC 120 (converted). The method, boiled down: as §1
Series [6] concerns Rattus norvegicus. The series is described as follows: Bioavailability in rat (dose 3 mg/kg i.v.). Conditions: in vivo, iv.

For `CNC(C)C1CC[C@H](N)[C@@H](OC2[C@@H](O)[C@@H](O[C@H]3OC[C@H](O)[C@@H](NC)[C@@H]3O)[C@H](N)C[C@@H]2N)O1.O=S(=O)(O)O` (stereo partly drawn), the Cmax is 770 ng/mL in series [1] and 8190 ng/mL in series [2]. Further, the AUC in series [3] was 4180 ng·h/mL; in series [5], 1180 ng·h/mL. For the same compound, the bioavailability in series [4] stood at 1.4%. Further, in series [6], the F was 100%.

For `CN[C@@H]1C(O)[C@H](O[C@@H]2C(O)C(O[C@H]3OC(CN)CCC3N)[C@@H](N)C[C@H]2N)OC[C@@H]1O.O=S(=O)(O)O` (stereo partly drawn), the Cmax stood at 770 ng/mL in series [1] and 8190 ng/mL in series [2]. Moreover, the AUC is 4180 ng·h/mL in series [3] and 1180 ng·h/mL in series [5]. In addition, the bioavailability in series [4] (read-out: Bioavailabiility) is 1.4%. In addition, the Bioavailabiility in series [6] was found to be 100%.

In the case of `CN[C@@H]1[C@H](O)[C@H](O[C@H]2[C@H](N)C[C@H](N)C(O[C@H]3OC(C(C)N)CC[C@@H]3N)[C@H]2O)OC[C@@H]1O.O=S(=O)(O)O` (stereo partly drawn), the Cmax in series [1] is 770 ng/mL; in series [2] it was 8190 ng/mL. Further, the AUC in series [3] is 4180 ng·h/mL; in series [5] it was 1180 ng·h/mL. In addition, in series [4], the bioavailability was 1.4%. In addition, in series [6], the F is on record as 100%.

What is called Cmax is the highest concentration seen after dosing. Usually AUC stands for the area under the concentration-time curve, a measure of exposure.
